Measurements from ChEMBL document CHEMBL2384966, “Probes for narcotic receptor mediated phenomena. 47. Novel C4a- and N-substituted-1,2,3,4,4a,9a-hexahydrobenzofuro[2,3-c]pyridin-6-ols” (Bioorg Med Chem, 2013).
Calls of active or inactive are those of the source. No cut-off for these calls is given here.

Columns and labels:
[1] = molecular target: T1, Delta-type opioid receptor (Homo sapiens, UniProt P41143); test: Binding affinity to delta opioid receptor (unknown origin)
[2] = molecular target: T2, Kappa-type opioid receptor (Homo sapiens, UniProt P41145); test: Binding affinity to kappa opioid receptor (unknown origin)
Mu-type opioid receptor [3] = molecular target: T3, Mu-type opioid receptor (Homo sapiens, UniProt P35372); test: Binding affinity to mu opioid receptor (unknown origin)
[4] = molecular target: T2, Kappa-type opioid receptor; test: Displacement of [3H]U69,593 from human recombinant kappa opioid receptor expressed in CHO cell membranes after 2 hrs by liquid scintillation counting analysis; assay type: cell-based
[5] = molecular target: T1, Delta-type opioid receptor; test: Displacement of [3H]DADLE from human recombinant delta opioid receptor expressed in CHO cell membranes after 2 hrs by liquid scintillation counting analysis
Procedure, shortened: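 Human DOR stably expressed in CHO cells; washed membranes (~30 µg protein/tube) incubated with ~2 nM [3H]DADLE and 10 drug concentrations in 50 mM Tris-HCl pH 7.4 with protease inhibitors, 2 h at 25 °C. Levallorphan defined nonspecific binding.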

Mu-type opioid receptor [6] = molecular target: T3, Mu-type opioid receptor; test: biochemical; assay type: cell-based, CHO
Homo sapiens [7] = species on record: Homo sapiens; test: Selectivity ratio of Ki for human recombinant kappa opioid receptor to Ki for human recombinant delta opioid receptor
Homo sapiens [8] = species on record: Homo sapiens; test: Selectivity ratio of Ki for human recombinant kappa opioid receptor to Ki for human recombinant mu opioid receptor
Homo sapiens [9] = species on record: Homo sapiens; test: Selectivity ratio of Ki for human recombinant mu opioid receptor to Ki for human recombinant delta opioid receptor
[10] = molecular target: T1, Delta-type opioid receptor; test: Antagonist activity at human recombinant delta opioid receptor expressed in mouse/rat NG108-15 cell membranes assessed as inhibition of SNC80-induced [35S]GTPgammaS binding by liquid scintillation counting analysis; assay type: functional
[11] = molecular target: T1, Delta-type opioid receptor; test: Partial agonist activity at human recombinant delta opioid receptor expressed in mouse/rat NG108-15 cell membranes assessed as stimulation of [35S]GTPgammaS binding after 3 hrs by liquid scintillation counting analysis; assay type: functional
Procedure, shortened: (§1)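 DOR function measured in NG108-15 neuroblastoma-glioma membranes. Incubated with drug, GDP and 50 pM final [35S]GTPγS in 50 mM Tris-HCl pH 7.4, 100 mM NaCl, 10 mM MgCl2, 1 mM EDTA, 1 mM DTT, 0.1% BSA, 3 h at 25 °C. Unlabelled GTPγS defined nonspecific binding. Bound label collected on GF/B filters and scintillation counted; ED50 and Emax reported.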

[12] = molecular target: T1, Delta-type opioid receptor; test: Partial agonist activity at human recombinant delta opioid receptor expressed in mouse/rat NG108-15 cell membranes assessed as stimulation of [35S]GTPgammaS binding after 3 hrs by liquid scintillation counting analysis relative to SNC80; assay type: functional; procedure, shortened: as §1

T3 sequence (P35372 whole entry): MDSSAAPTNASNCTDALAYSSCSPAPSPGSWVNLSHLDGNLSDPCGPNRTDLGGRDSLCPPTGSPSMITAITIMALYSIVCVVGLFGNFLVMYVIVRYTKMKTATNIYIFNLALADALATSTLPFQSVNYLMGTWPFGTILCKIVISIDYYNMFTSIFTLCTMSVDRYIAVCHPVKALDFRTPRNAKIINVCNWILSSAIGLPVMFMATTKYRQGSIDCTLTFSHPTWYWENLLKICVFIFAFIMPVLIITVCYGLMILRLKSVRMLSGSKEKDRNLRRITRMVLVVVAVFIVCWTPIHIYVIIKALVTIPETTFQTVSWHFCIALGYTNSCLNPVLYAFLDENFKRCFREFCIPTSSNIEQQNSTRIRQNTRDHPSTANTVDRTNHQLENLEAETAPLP
T1 sequence (P41143 whole entry): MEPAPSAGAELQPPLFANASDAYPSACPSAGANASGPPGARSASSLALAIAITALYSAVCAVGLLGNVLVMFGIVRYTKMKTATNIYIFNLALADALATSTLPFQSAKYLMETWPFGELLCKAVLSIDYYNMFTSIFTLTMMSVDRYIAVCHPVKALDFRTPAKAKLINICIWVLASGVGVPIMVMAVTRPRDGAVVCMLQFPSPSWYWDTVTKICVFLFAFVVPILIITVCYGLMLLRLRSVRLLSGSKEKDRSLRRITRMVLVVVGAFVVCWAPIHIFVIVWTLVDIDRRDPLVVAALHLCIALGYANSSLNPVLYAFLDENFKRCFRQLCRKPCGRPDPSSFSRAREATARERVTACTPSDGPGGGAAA
T2 sequence (P41145 whole entry): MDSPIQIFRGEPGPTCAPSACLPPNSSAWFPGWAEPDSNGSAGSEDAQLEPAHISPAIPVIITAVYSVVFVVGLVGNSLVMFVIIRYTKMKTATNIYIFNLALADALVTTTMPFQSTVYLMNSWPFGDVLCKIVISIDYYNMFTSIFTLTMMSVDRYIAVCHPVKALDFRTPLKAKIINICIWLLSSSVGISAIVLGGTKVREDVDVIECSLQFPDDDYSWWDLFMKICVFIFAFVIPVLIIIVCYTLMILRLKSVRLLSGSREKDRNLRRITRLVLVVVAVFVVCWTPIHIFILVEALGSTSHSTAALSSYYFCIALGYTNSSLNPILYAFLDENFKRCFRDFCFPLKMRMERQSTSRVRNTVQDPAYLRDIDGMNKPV

Row | SMILES | Ratio Ki (Homo sapiens [7]) | Ratio Ki (Homo sapiens [8]) | Ratio Ki (Homo sapiens [9]) | Ke [10] | other results
1 | CC[C@@]12CCN(CC3CC3)C[C@@H]1Oc1ccc(O)cc12 | – | – | – | – | Ki [1]: 53 nM; Ki [2]: 34 nM; Ki (Mu-type opioid receptor [3]): 4 nM
2 | CC[C@@]12CCN(CCc3ccccc3)C[C@@H]1Oc1ccc(O)cc12 | – | – | – | – | Ki (Mu-type opioid receptor [3]): 0.9 nM
3 | CN1CC[C@@]2(Cc3ccccc3)c3cc(O)ccc3O[C@H]2C1 (racemic) | – | – | – | – | Ki [4]: 2880 nM; Ki [5]: 64 nM; Ki (Mu-type opioid receptor [6]): 60 nM
4 | CN1CC[C@@]2(CCc3ccccc3)c3cc(O)ccc3O[C@H]2C1 (racemic) | – | – | – | – | Ki [4]: 3540 nM; Ki [5]: 551 nM; Ki (Mu-type opioid receptor [6]): 66 nM
5 | CC[C@@]12CCN(C)C[C@@H]1Oc1ccc(O)cc12 (racemic) | > 23 | > 263 | 0.09 | – | Ki [4]: > 5000 nM; Ki [5]: 212 nM; Ki (Mu-type opioid receptor [6]): 19 nM
6 | CCCC[C@@]12CCN(C)C[C@@H]1Oc1ccc(O)cc12 (relative stereo) | 9 | 20 | 0.5 | – | –
7 | CN1CC[C@@]2(C)c3cc(O)ccc3O[C@H]2C1 (relative stereo) | > 0.4 | > 10 | 0.04 | – | –
8 | CN1CC[C@@]2(CCCCCc3ccccc3)c3cc(O)ccc3O[C@H]2C1 (relative stereo) | 0.95 | 3 | 0.4 | > 200 nM | –
9 | CN1CC[C@@]2(CCc3ccc(F)cc3)c3cc(O)ccc3O[C@H]2C1 (relative stereo) | 22 | 17 | 1.3 | – | –
10 | CN1CC[C@@]2(CCc3ccccc3F)c3cc(O)ccc3O[C@H]2C1 (relative stereo) | – | – | – | 29 nM | –
11 | Oc1ccc2c(c1)[C@]1(CCc3ccccc3)CCN(CC3CC3)C[C@@H]1O2 (relative stereo) | – | – | – | – | ED50 [11]: inactive
12 | Oc1ccc2c(c1)[C@]1(CCc3ccccc3)CCN(CCc3ccc(C(F)(F)F)cc3)C[C@@H]1O2 (relative stereo) | – | – | – | 827 nM | Emax [12]: 46%
13 | Oc1ccc2c(c1)[C@]1(CCc3ccccc3)CCN(CCc3ccc(F)cc3)C[C@@H]1O2 (relative stereo) | – | – | – | 213 nM | Emax [12]: 29%
14 | Oc1ccc2c(c1)[C@]1(CCc3ccccc3)CCN(CCc3cccc(C(F)(F)F)c3)C[C@@H]1O2 (relative stereo) | – | – | – | 455 nM | –
15 | Oc1ccc2c(c1)[C@]1(CCc3ccccc3)CCN(CCc3ccccc3)C[C@@H]1O2 (relative stereo) | – | – | – | 258 nM | Emax [12]: 29%
16 | Oc1ccc2c(c1)[C@]1(CCc3ccccc3)CCN(CCc3ccccc3C(F)(F)F)C[C@@H]1O2 (relative stereo) | 14 | 11 | 1.3 | – | –
17 | Oc1ccc2c(c1)[C@]1(CCc3ccccc3)CCN(CCc3ccccc3F)C[C@@H]1O2 (relative stereo) | – | – | – | 37 nM | ED50 [11]: inactive
